# Source: article PMC5817038 (Bioorganic & medicinal chemistry letters, 2018)
# Where two headings read alike, the source gives them in different places.
# How the values were obtained:
# [1] = normal mice; cited from earlier work
# IDH1-R132H = IDH1-R132H (Homo sapiens, UniProt O75874, R132H); format: biochemical
# [2] = tested on: HCT116 colorectal carcinoma cell line expressing heterozygous IDH1-R132H; experiment: Cell uptake of radiolabeled compounds, IDH1-mutated HCT116 vs isogenic WT-IDH1; format: cell-based
# Procedure, shortened: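 Isogenic HCT116 lines expressing IDH1-R132H or wild-type IDH1 were incubated with the 125I-labelled iodo analogue or the 18F-labelled fluoro inhibitor, no-carrier-added, and cell-associated radioactivity was measured over time. Uptake ratio is mutant IDH1 over WT-IDH1 uptake. Three wells per point, mean ± SEM; Student's t-test, P < 0.05.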
# [3] = tested on: IDH1-mutated astrocytoma cell line (IMA); experiment: Cell uptake of radiolabeled compounds, IDH1-mutated astrocytoma; format: cell-based; settings: time course
# Procedure, shortened: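 Radioiodinated or 18F-labelled test compounds, prepared no-carrier-added, were incubated with IDH1-mutated cells and their isogenic WT-IDH1 counterparts. Uptake was followed over time, starting at 5 min, and compared between mutant and WT lines as uptake ratios. Each condition was run in three wells, reported as mean ± SEM, with significance by Student's t-test.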
# [4] = tested on: HCT116 IDH1-R132H tumor xenografts; experiment: Tissue distribution in athymic mice bearing IDH1-mutated HCT116 tumor xenografts; format: in vivo
# Procedure, shortened: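 Athymic mice bearing IDH1-mutated HCT116 xenografts received either the 131I- or the 18F-labelled test compound, in separate groups. Tissues were sampled from 0.5 to 4 h after injection. Uptake is given as %ID/g, or as %ID for liver plus intestines. Five animals per time point, mean ± SEM. WT-IDH1 tumour-bearing mice were also examined at 1–4 h.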
# wild-type IDH1 = settings: read-out: IC50 against wild-type IDH1 (reported); literature value; cited from earlier work
# [5] = tested on: IDH1-mutated glioma xenografts; settings: cited from earlier work
# Chain of IDH1-R132H (O75874 whole entry R132H): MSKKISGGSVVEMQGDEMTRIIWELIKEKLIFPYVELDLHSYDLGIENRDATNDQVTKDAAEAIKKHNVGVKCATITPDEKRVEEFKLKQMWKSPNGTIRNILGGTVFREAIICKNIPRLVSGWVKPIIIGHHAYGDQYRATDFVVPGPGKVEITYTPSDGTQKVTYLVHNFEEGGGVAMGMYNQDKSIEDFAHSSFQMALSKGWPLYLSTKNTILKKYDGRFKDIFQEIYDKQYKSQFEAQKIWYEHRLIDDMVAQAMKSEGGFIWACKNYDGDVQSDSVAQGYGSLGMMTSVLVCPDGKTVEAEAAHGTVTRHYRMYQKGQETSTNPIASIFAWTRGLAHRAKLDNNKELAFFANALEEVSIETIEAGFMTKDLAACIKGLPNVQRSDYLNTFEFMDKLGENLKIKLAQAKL
structure (smiles),measurement,setting,value
Cc1ccccc1C(C(=O)NC1CCCC1)N(C(=O)Cn1cnc2ccccc21)c1cccc(F)c1 (stereo not shown) [ML-309],blood-brain-barrier (BBB) permeability,[1],lack of blood-brain-barrier (BBB) permeability
Cc1ccccc1C(C(=O)NC1CCCCC1)N(C(=O)Cn1ccnc1C)c1cccc(I)c1 (stereo not shown) [compound 1],enzyme inhibition (maximal),IDH1-R132H; at 6.12 μM,100%
Cc1ccccc1C(C(=O)NC1CCCCC1)N(C(=O)Cn1ccnc1C)c1cccc([18F])c1 (stereo not shown) [[^18F]AGI-5198],uptake ratio IDH1-mutated/WT-IDH1,"[2]; HCT116, 5 min",about 1.6
same,uptake ratio IDH1-mutated/WT-IDH1,"[2]; HCT116, 30 min, remaining at that level until 120 min",~2.0
same,uptake in IDH1-mutated vs WT-IDH1 cells,[3],higher only at 5 min but not thereafter
same,uptake and retention in brain,[4]; 0.5-4 h,very low
same,tumor uptake,[4]; 0.5 h post injection,0.84 ± 0.18 % ID/g
same,blood activity,[4]; 30 min post injection,0.88 ± 0.16 % ID/g
same,peak tumor-to-muscle ratio (TMR),[4]; 2 h,2.5 ± 1.0
same,peak tumor-to-blood ratio (TBR),[4]; 4 h,3.0 ± 1.3
same,blood activity,[4]; 4 h post injection,~ 0.1 % ID/g
same,"liver and intestines, share of injected dose",[4]; 4 h post injection,87 ± 7 % ID
same,tumor uptake,[4]; 4 h post injection,0.33 ± 0.08 % ID/g
same,stability against dehalogenation in vivo,"[4]; mouse, in vivo",stable against dehalogenation in vivo
Cc1ccccc1C(C(=O)NC1CCCCC1)N(C(=O)CNc1ccc(F)nc1)c1cccc(F)c1 (stereo not shown) [compound 2],enzyme inhibition (maximal),IDH1-R132H; at 12.25 μM,71.3 ± 5.3%
Cc1ccccc1C(C(=O)NC1CCCCC1)N(C(=O)Cn1ccnc1C)c1cccc(F)c1 (stereo not shown) [AGI-5198],inhibition at 12.25 µM,IDH1-R132H; read-out: enzyme inhibition (maximal),100%
same,IC50,wild-type IDH1,> 100 µM
same,D-2-HG production,[5],inhibit D-2-HG production
same,anti-tumor effect,[5],anti-tumor effects
